The results in this text go back to ChEMBL document CHEMBL1649123, “Erythromycin- and chloramphenicol-induced ribosomal assembly defects are secondary effects of protein synthesis inhibition” (2009).

In general, inhibition refers to the change of the read-out against control, counted positive when it falls. As a reminder, the MIC is the least concentration at which growth counts as inhibited. Low values mean inhibition by little substance, high ones a need for much substance.

Experiment [1] deals with Escherichia coli. The experiment can be described thus: Inhibition of ribosomal subunit assembly in Escherichia coli assessed as accumulation of partially processed 23S rRNA in 30S, 40S and 50S fractions at 100 ug/ml after 2 hrs by primer extension analysis at 25 degC. It is filed as functional, organism-based. An outline of the steps:
(§1)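 Ribosomes from MG1655 drug-treated in 2× YT (1 h at 37°C or 2 h at 25°C from A600 0.2) were separated on 10–25% sucrose gradients. RNA was isolated from fractions by isopropanol precipitation and guanidinium thiocyanate/silica binding. 5′ ends of 23S and 16S rRNA were mapped by reverse transcription from specific primers, alongside sequencing lanes.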

Experiment [2] relates to Escherichia coli. The experiment can be described thus: Inhibition of ribosomal subunit assembly in Escherichia coli assessed as accumulation of partially processed 23S rRNA in 30S, 40S and 50S fractions at 7 ug/ml after 2 hrs by primer extension analysis at 25 degC. It is filed as functional, organism-based. Summed up: as §1
Experiment [3] deals with Escherichia coli. The experiment can be described thus: Inhibition of ribosomal subunit assembly in Escherichia coli assessed as accumulation of partially processed 23S rRNA in 30S, 40S and 50S fractions at 7 ug/ml after 1 hr by primer extension analysis at 37 degC. The experiment is classed as functional, organism-based. An outline of the steps: as §1
Experiment [4] relates to Escherichia coli. Description: Inhibition of ribosomal subunit assembly in Escherichia coli assessed as retardation of 16S rRNA processing at 100 ug/ml after 1 hr by primer extension analysis at 37 degC. The experiment is classed as functional, organism-based. An outline of the steps: as §1
The test system of experiment [5] is Escherichia coli. Description: Inhibition of ribosomal subunit assembly in Escherichia coli assessed as accumulation of assembly-deffective particles between 50S and 20S regions after 10 mins by sucrose gradient fractionation. It is filed as functional, organism-based. Summed up:
(§2)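 Cells grown at 37°C in tryptone/yeast extract/NaCl to A600 0.2, then exposed to erythromycin (final 100 μg/ml) or chloramphenicol (final 7 μg/ml). After 5, 10 or 60 min, pulsed 5 min with [3H]uridine, 2 μCi per 50 ml; some samples chased 5 min with rifampin, final 500 μg/ml. Sucrose gradients cut into 40 fractions; TCA-precipitable radioactivity counted by scintillation.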

In experiment [6] the test system is Escherichia coli. Description: Inhibition of large ribosomal subunit assembly in Escherichia coli assessed as accumulation of 23S rRNA in 40S fraction at 7 ug/ml after 1 hr by sucrose gradient fractionation at 37 degC. The experiment is classed as functional, organism-based. Summed up:
(§3)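 MG1655 grown in 2× YT at 25 or 37°C to A600 0.2, then drug added (final concentration as per line). Incubated 2 h at 25°C or 1 h at 37°C. Freeze-thaw lysis used lysozyme and DNase I. Lysate was run on a 10–25% sucrose gradient in buffer D, pH 8, for 13.5 h at 4°C. Fraction RNA was dot-blotted with 32P-labelled 16S/23S oligonucleotide probes, loading 0.2 pmol 50S-fraction 23S RNA.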

Experiment [7] deals with Escherichia coli. The experiment can be described thus: Inhibition of ribosomal subunit assembly in Escherichia coli assessed as retardation of 16S rRNA processing at 7 ug/ml after 2 hrs by primer extension analysis at 25 degC. It is filed as functional, organism-based. An outline of the steps: as §1
In experiment [8] the test system is Escherichia coli. The experiment can be described thus: Inhibition of large ribosomal subunit assembly in Escherichia coli assessed as accumulation of 23S rRNA in 70S and 50S fractions at 7 ug/ml after 2 hrs by sucrose gradient fractionation at 25 degC. It is filed as functional, organism-based. Summed up:
as §3

For experiment [9], the system named is Escherichia coli. Description: Inhibition of large ribosomal subunit assembly in Escherichia coli assessed as accumulation of 23S rRNA in 70S and 50S fractions at 7 ug/ml after 1 hr by sucrose gradient fractionation at 37 degC. The experiment is classed as functional, organism-based. An outline of the steps: as §3
Experiment [10] deals with Escherichia coli. Description: Antimicrobial activity against Escherichia coli at 7 ug/ml after 8 hrs. It is filed as functional. An outline of the steps:
(§4)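 E. coli MG1655 culture growth followed by optical density over 8 h, with the drug-treated culture expressed relative to an untreated control culture.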

Experiment [11] has as its system Escherichia coli. Description: Inhibition of ribosomal subunit assembly in Escherichia coli assessed as reduction in mature 23S rRNA at 7 ug/ml. The experiment is classed as functional.
For experiment [12], the system named is Escherichia coli. The experiment can be described thus: Inhibition of small ribosomal subunit assembly in Escherichia coli assessed as accumulation of 16S rRNA at 7 ug/ml after 2 hrs by sucrose gradient fractionation at 25 degC. It is filed as functional, organism-based. An outline of the steps: as §3
In experiment [13] the test system is Escherichia coli. The experiment can be described thus: Inhibition of ribosomal subunit assembly in Escherichia coli assessed as retardation of 16S rRNA processing at 100 ug/ml after 2 hrs by primer extension analysis at 25 degC. It is filed as functional, organism-based. Summed up:
as §1

The subject of experiment [14] is Escherichia coli. Description: Inhibition of ribosomal subunit assembly in Escherichia coli assessed as accumulation of partially processed 23S rRNA in 30S, 40S and 50S fractions at 100 ug/ml after 1 hr by primer extension analysis at 37 degC. It is filed as functional, organism-based. An outline of the steps: as §1
For experiment [15], the system named is Escherichia coli. The experiment can be described thus: Inhibition of large ribosomal subunit assembly in Escherichia coli assessed as accumulation of 23S rRNA in 40S fraction at 7 ug/ml after 2 hrs by sucrose gradient fractionation at 25 degC. The experiment is classed as functional, organism-based. An outline of the steps:
as §3

In experiment [16] the test system is Escherichia coli. Description: Inhibition of small ribosomal subunit assembly in Escherichia coli assessed as accumulation of 16S rRNA at 7 ug/ml after 1 hr by sucrose gradient fractionation at 37 degC. The experiment is classed as functional, organism-based. Summed up:
as §3

For experiment [17], the system named is Escherichia coli. Description: Inhibition of ribosomal subunit assembly in Escherichia coli assessed as retardation of 16S rRNA processing at 7 ug/ml after 1 hr by primer extension analysis at 37 degC. It is filed as functional, organism-based. Summed up: as §1
For experiment [18], the system named is Escherichia coli. Description: Inhibition of ribosomal subunit assembly in Escherichia coli assessed as accumulation of assembly-deffective particles between 50S and 20S regions after 60 mins by sucrose gradient fractionation. The experiment is classed as functional, organism-based. Summed up: as §2
Experiment [19] has as its system Staphylococcus aureus. The experiment can be described thus: Antimicrobial activity against Staphylococcus aureus UCN17 with A2058G mutation in rrl allele. It is filed as functional. Summed up: (§5)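 Clinical S. aureus isolates carrying rRNA operon mutations: UCN14 has A2058T in 4 of 5 rrl alleles, UCN17 has A2058G in 4 of 6, and UCN18 has A2059G in 3 of 5. MIC was determined for erythromycin by microbroth dilution in 96-well plates.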

Experiment [20] concerns Staphylococcus aureus. The experiment can be described thus: Antimicrobial activity against Staphylococcus aureus UCN14 with A2058T mutation in rrl allele. It is filed as functional. Summed up: as §5
Experiment [21] deals with Escherichia coli. Description: Antimicrobial activity against Escherichia coli at 100 ug/ml after 8 hrs. The experiment is classed as functional. Summed up:
as §4

In experiment [22] the test system is Escherichia coli. Description: Inhibition of ribosomal subunit assembly in Escherichia coli assessed as reduction in mature 23S rRNA at 100 ug/ml. It is filed as functional.
In experiment [23] the test system is Staphylococcus aureus. Description: Antimicrobial activity against Staphylococcus aureus UCN18 with A2059G mutation in rrl allele. It is filed as functional. An outline of the steps: as §5
The test system of experiment [24] is Escherichia coli. Description: Inhibition of small ribosomal subunit assembly in Escherichia coli assessed as accumulation of 16S rRNA at 100 ug/ml after 2 hrs by sucrose gradient fractionation at 25 degC. It is filed as functional, organism-based. Summed up:
as §3

In experiment [25] the test system is Escherichia coli. The experiment can be described thus: Inhibition of large ribosomal subunit assembly in Escherichia coli assessed as accumulation of 23S rRNA in 40S fraction at 100 ug/ml after 1 hr by sucrose gradient fractionation at 37 degC. The experiment is classed as functional, organism-based. An outline of the steps:
as §3

Experiment [26] has as its system Escherichia coli. The experiment can be described thus: Inhibition of large ribosomal subunit assembly in Escherichia coli assessed as accumulation of 23S rRNA in 70S and 50S fractions at 100 ug/ml after 2 hrs by sucrose gradient fractionation at 25 degC. The experiment is classed as functional, organism-based. Summed up: as §3
Experiment [27] deals with Escherichia coli. Description: Inhibition of ribosomal subunit assembly in Escherichia coli assessed as reduction in mature 23S rRNA at 7 ug/ml in presence of E-peptide. It is filed as functional.
For experiment [28], the system named is Escherichia coli. Description: Inhibition of large ribosomal subunit assembly in Escherichia coli assessed as accumulation of 23S rRNA in 70S and 50S fractions at 100 ug/ml after 1 hr by sucrose gradient fractionation at 37 degC. It is filed as functional, organism-based. An outline of the steps:
as §3

For experiment [29], the system named is Escherichia coli. The experiment can be described thus: Inhibition of large ribosomal subunit assembly in Escherichia coli assessed as accumulation of 23S rRNA in 40S fraction at 100 ug/ml after 2 hrs by sucrose gradient fractionation at 25 degC. The experiment is classed as functional, organism-based. Summed up:
as §3

Experiment [30] concerns Escherichia coli. Description: Inhibition of small ribosomal subunit assembly in Escherichia coli assessed as accumulation of 16S rRNA at 100 ug/ml after 1 hr by sucrose gradient fractionation at 37 degC. It is filed as functional, organism-based. Summed up: as §3

Values after ≈ are worked out from the molar mass of the structure shown. Active and inactive are the calls of the source. The rule behind the calls is not given here.

For `O=C(N[C@H](CO)[C@H](O)c1ccc([N+](=O)[O-])cc1)C(Cl)Cl` [CHLORAMPHENICOL], the inhibition entry with Escherichia coli [1], in the experiment on Escherichia coli [2], in the experiment with Escherichia coli [3], with Escherichia coli [4], in the experiment on Escherichia coli [5] and in the experiment with Escherichia coli [6] was “Active” throughout. For the same compound, the inhibition result in the experiment with Escherichia coli [7], in the experiment on Escherichia coli [8], in the experiment with Escherichia coli [9], in the experiment on Escherichia coli [12], with Escherichia coli [13] and with Escherichia coli [14] was “Active” each time. Moreover, the inhibition result in the experiment on Escherichia coli [15], in the experiment on Escherichia coli [16], with Escherichia coli [17] and in the experiment on Escherichia coli [18] was “Active” in each case. This compound yielded an Activity in the experiment with Escherichia coli [10] of 70%. Also, the inhibition at 7 µg/mL in the experiment with Escherichia coli [11] was determined as 50%.
As for `CC[C@H]1OC(=O)[C@H](C)[C@@H](O[C@H]2C[C@@](C)(OC)[C@@H](O)[C@H](C)O2)[C@H](C)[C@@H](O[C@@H]2O[C@H](C)C[C@H](N(C)C)[C@H]2O)[C@](C)(O)C[C@@H](C)C(=O)[C@H](C)[C@@H](O)[C@]1(C)O` [ERYTHROMYCIN], the inhibition entry in the experiment with Escherichia coli [1], in the experiment with Escherichia coli [2], in the experiment with Escherichia coli [3], with Escherichia coli [4], in the experiment on Escherichia coli [5] and in the experiment on Escherichia coli [7] was “Active” in each case. Further, the inhibition result in the experiment with Escherichia coli [24], in the experiment with Escherichia coli [13], in the experiment with Escherichia coli [14], with Escherichia coli [17], in the experiment on Escherichia coli [26] and in the experiment on Escherichia coli [28] was “Active” throughout. The inhibition result in the experiment on Escherichia coli [18], with Escherichia coli [29] and with Escherichia coli [30] was “Active” in each case. The minimal inhibitory concentration (MIC) in the experiment on Staphylococcus aureus [19], against Staphylococcus aureus [20] and in the experiment on Staphylococcus aureus [23] was 512 µg/mL (≈ 698 µM) in each case. In the experiment on Escherichia coli [21], this compound showed an Activity of 70%. In addition, the inhibition at 100 µg/mL in the experiment with Escherichia coli [22] was 30%. Also, in the experiment on Escherichia coli [25], the outcome was Active. Further, in the experiment with Escherichia coli [27], the inhibition at 7 µg/mL amounted to 60%.
